Screens deposited in PubChem BioAssay by Broad Institute.
An excerpt weighted towards active compounds, which were near 2.5% of everything screened.
FN deposition inh – inhibitors of fibronectin matrix deposition, primary screen, AH1F cells, Alexa488-fibronectin fluorescence, plate reader; AH1F fibroblasts, overnight; inhibition, % at 12.6 µM; 350,000 tested, 0.086% active;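 active means mean inhibition across replicates of 30% or more, regardless of how many single replicates reach that level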;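 further: positive control wells lacked labelled fibronectin entirely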
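material = AH1F fibroblast monolayer depositing Alexa488-labelled fibronectin into matrix | amount = 10000 AH1F cells/well | buffer or medium = DMEM plus 2% serum, read in PBS | incubation = 1 h cell adhesion before compound, then overnight fibronectin incubation | detection = fluorescence at 485 nm excitation, 525 nm emission | evaluation = percent inhibition as loss of matrix-bound fibronectin fluorescence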
PAX8 reporter – inhibitors of PAX8-driven TPO luciferase reporter, primary screen, RMG-I cells, single concentration; SteadyGlo, 24 h; AID 652154, 2013; 360,000 tested, 1.2% active; inhibition, % at 12.6 µM;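 active means mean replicate inhibition at least 60% with every replicate also reaching 60%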;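 further: luciferase light reporting Pax8 driven TPO promoter activity; plate controls were median of neutral control wells for no effect and mitoxantrone controls for full effect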
N-glyco inh – increase of ERlucT glycosylation luciferase signal, primary screen, N-linked glycosylation inhibitor project, D54 ERlucT cells, luminescence, set 2 | 360,000 tested, 0.23% active | AID 588692, 2011 | D54 ERlucT glycosylation luciferase reporter, 24 h; percent of 100 nM tunicamycin response | reporter increase, % at 12.5 µM;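 active means mean luciferase reporter signal, scaled so untreated is 0 and the glycosylation-blocking control 100, at or above a set limit in every replicate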;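 further: luciferase carries N-glycosylation sites so blocking glycosylation raises the light; 0% = median of neutral control wells and 100% = median of 100 nM tunicamycin wells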
MLL AF4-AF9 inh – inhibitors of AF4 peptide binding to AF9, primary screen, biochemical, AlphaScreen, biotin-AF4 peptide, FLAG-AF9, single point | Protein AF-9 (Homo sapiens), P42568 | inhibition, % at 10 µM | 350,000 tested, 0.47% active | AID 651704, 2012;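 active means every replicate reaching a set inhibition limit, whatever the replicate mean, cut at about 25% in these data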;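 further: 0% = plate neutral control median and 100% = total signal loss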
Target sequence (P42568 whole entry, looked up): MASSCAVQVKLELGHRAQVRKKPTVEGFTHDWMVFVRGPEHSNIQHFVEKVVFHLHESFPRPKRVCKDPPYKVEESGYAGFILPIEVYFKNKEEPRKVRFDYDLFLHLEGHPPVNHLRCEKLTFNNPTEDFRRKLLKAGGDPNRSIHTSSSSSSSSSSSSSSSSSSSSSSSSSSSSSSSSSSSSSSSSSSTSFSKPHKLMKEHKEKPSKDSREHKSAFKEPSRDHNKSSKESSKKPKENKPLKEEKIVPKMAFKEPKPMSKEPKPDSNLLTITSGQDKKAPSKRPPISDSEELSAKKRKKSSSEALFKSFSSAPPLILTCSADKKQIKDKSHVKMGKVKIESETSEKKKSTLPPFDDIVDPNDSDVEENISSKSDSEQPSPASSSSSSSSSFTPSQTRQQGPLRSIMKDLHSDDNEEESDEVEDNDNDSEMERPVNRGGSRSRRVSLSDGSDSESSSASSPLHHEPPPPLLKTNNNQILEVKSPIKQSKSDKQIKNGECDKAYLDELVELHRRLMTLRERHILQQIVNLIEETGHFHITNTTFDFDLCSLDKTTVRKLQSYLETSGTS
EWS-Fli inh – EWS/Fli-driven NR0B1 reporter inhibitors, primary screen, A673 cells, NR0B1 luciferase, luminescence, MLPCN library; viability-normalised; inhibition, % at 12.6 µM; 350,000 tested, 0.67% active; AID 651661, 2012;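 active means mean inhibition of at least 50% after viability correction, with every replicate also passing that limit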;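 further: firefly luciferase signal divided by Alamar Blue viability fluorescence both relative to DMSO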
HIV Env fusion – inhibitors of HIV-1 Env-driven cell-cell fusion, primary screen, HeLa-JRFL effector, CEM21 target cells, luciferase | inhibition, % at 12.3 µM | AID 651610, 2012 | 360,000 tested, 1.1% active;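 active means mean replicate inhibition score of at least 50 and every replicate individually at or above 50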;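 further: 0% = plate neutral controls and 100% = maraviroc near 300 nM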
* hit, by the source's call; ! = not confirmed by another sample; [ ] = another dose, or the depositor's remark.

`O=C(C[C@H]1CC[C@H](NC(=O)Nc2ccccc2F)[C@H](CO)O1)NCc1ccc(-c2ccccc2)cc1` gave PAX8 reporter 6.7, MLL AF4-AF9 inh -7.4 and EWS-Fli inh 4.2.
For C[C@@H]1CCCCO[C@@H](CN(C)CC2CCCCC2)[C@H](C)CN([C@H](C)CO)C(=O)c2cc(NC(=O)Nc3cccc4ccccc34)ccc2O1 the results were PAX8 reporter -13.6, MLL AF4-AF9 inh 15.6, EWS-Fli inh 90.0* and HIV Env fusion 9.5[16.7 µM].
`C[C@H](CO)N1C[C@H](C)[C@H](CN(C)S(=O)(=O)c2ccc(F)cc2)Oc2ncc(/C=C/c3ccccc3)cc2C1=O` gave FN deposition inh 19.7, PAX8 reporter -24.9, MLL AF4-AF9 inh 4.8, EWS-Fli inh -0.5 and HIV Env fusion 49.8*![16.7 µM].
N#Cc1ccc(-c2ccc(C3[C@H]4CNC[C@@H]3N4C(=O)NC3CCCCC3)cc2)cc1 (stereo not given in full) was read as FN deposition inh -3.7, PAX8 reporter 72.9* and EWS-Fli inh 4.7.
`O=C(C[C@@H]1C[C@H]2c3cc(NC(=O)Nc4ccccc4)ccc3O[C@H]2[C@H](CO)O1)NCc1cccnc1` gave FN deposition inh -5.3, PAX8 reporter 7.7, EWS-Fli inh -6.8 and HIV Env fusion 62.8*[16.7 µM].
O=C(C[C@@H]1CC[C@H](NC(=O)c2cnccn2)[C@@H](CO)O1)NCc1ccccc1F was read as FN deposition inh 8.4, PAX8 reporter -3.7, MLL AF4-AF9 inh -0.1, EWS-Fli inh 0.0 and HIV Env fusion 2.0[16.7 µM].
COc1cccc(NC(=O)N[C@@H]2CC[C@@H](CC(=O)Nc3ccccc3)O[C@@H]2CO)c1 was read as FN deposition inh 1.2, PAX8 reporter -4.3, MLL AF4-AF9 inh 0.5, EWS-Fli inh -2.3 and HIV Env fusion 14.5[16.7 µM].
Cc1ccc(S(=O)(=O)Nc2ccc3c(c2)C(=O)N([C@@H](C)CO)C[C@@H](C)[C@H](CN(C)Cc2ccc4c(c2)OCO4)O3)cc1 was read as PAX8 reporter 6.1, MLL AF4-AF9 inh 3.6 and EWS-Fli inh -7.2.
O=C(C[C@@H]1C[C@H]2c3cc(NC(=O)NC4CCCC4)ccc3O[C@H]2[C@H](CO)O1)NC1CCCC1 was read as FN deposition inh -12.5, PAX8 reporter 9.9, MLL AF4-AF9 inh -4.3, EWS-Fli inh -3.8 and HIV Env fusion 21.7[16.7 µM].
For COc1ccccc1NC(=O)N[C@@H]1CC[C@@H](CC(=O)NCc2ccc(Cl)c(Cl)c2)O[C@H]1CO the results were FN deposition inh 20.0 and MLL AF4-AF9 inh 2.6.
CN(C)c1nc(OCCNC(=O)COc2ccc(Cl)cc2Cl)nc(N(C)C)n1 was read as FN deposition inh -6.1, PAX8 reporter 11.7, N-glyco inh -0.8 and HIV Env fusion 44.4*.
For Cc1ccc(S(=O)(=O)N(C)C[C@H]2OCCCC[C@H](C)Oc3ccc(NS(=O)(=O)c4ccc(Cl)cc4)cc3C(=O)N([C@@H](C)CO)C[C@H]2C)cc1 the results were FN deposition inh 3.8, PAX8 reporter 25.1, MLL AF4-AF9 inh -1.3, EWS-Fli inh -5.9 and HIV Env fusion -18.6[16.7 µM].
Cn1cnc(S(=O)(=O)N[C@@H]2C=C[C@@H](CC(=O)NCC3CCCCC3)O[C@H]2CO)c1 was read as FN deposition inh -5.9, PAX8 reporter -8.1, MLL AF4-AF9 inh -0.2, EWS-Fli inh -4.9 and HIV Env fusion -0.8[16.7 µM].
Screening Cc1cc(N2CCC(C(=O)N3CCN(c4cccc(C)c4C)CC3)CC2)n2ncnc2n1 returned FN deposition inh 3.8, N-glyco inh -0.8 and HIV Env fusion 67.1*.
Screening CC(C)(C)CC(C)(C)N=C1Nc2cc(Cl)c(Cl)cc2NC12C[C@H]1CCC(=O)N3CC[C@@H](C2)[C@@H]13 (stereo not given in full) returned FN deposition inh -3.3, PAX8 reporter 42.2, N-glyco inh -5.1, MLL AF4-AF9 inh 7.9, EWS-Fli inh 8.1 and HIV Env fusion 58.3*.
Screening CC(C)NC(=O)N(C)C[C@H]1Oc2ccc(NC(=O)CCN3CCOCC3)cc2C(=O)N([C@H](C)CO)C[C@@H]1C returned FN deposition inh 39.3*, PAX8 reporter 2.2, N-glyco inh 2.4, MLL AF4-AF9 inh -0.5, EWS-Fli inh -4.5 and HIV Env fusion -12.8[16.7 µM].
Screening COc1ccc2c3c(n(C)c2c1)[C@@H](CO)N(Cc1ccc(Cl)cc1)CC31CCN(CC2CC2)CC1 returned FN deposition inh 7.3, MLL AF4-AF9 inh 37.0* and EWS-Fli inh 2.4.
For Cc1ccc(Nc2nc(N)nc(CN3CCN(Cc4ccc5c(c4)OCO5)CC3)n2)cc1C the results were FN deposition inh 1.6, PAX8 reporter 6.9, N-glyco inh 0.1, MLL AF4-AF9 inh 12.6, EWS-Fli inh 4.2 and HIV Env fusion -3.4.
Screening COc1ccccc1-c1cn(CC[C@H]2CC[C@@H](NS(=O)(=O)c3ccccc3C)[C@H](CO)O2)nn1 returned FN deposition inh 4.2, PAX8 reporter 22.1, MLL AF4-AF9 inh -9.4, EWS-Fli inh 16.5 and HIV Env fusion -4.8[16.7 µM].
Cc1ccc(S(=O)(=O)N(C)C[C@@H]2Oc3ccc(NC(=O)CCN4CCOCC4)cc3C(=O)N([C@H](C)CO)C[C@H]2C)cc1 was read as PAX8 reporter 0.9, MLL AF4-AF9 inh -1.7 and EWS-Fli inh -5.8.
CC1(C)CC(N2CCCC2)=CC(=[N+]2CCCCC2)C1 was read as FN deposition inh -9.3, PAX8 reporter 37.6, N-glyco inh 1.8, MLL AF4-AF9 inh -3.3, EWS-Fli inh 12.0 and HIV Env fusion 45.6.
Screening O=C(C[C@@H]1CC[C@@H]2[C@H](COC[C@@H](O)CN2Cc2ccc(F)cc2)O1)NCc1ccccc1Cl returned FN deposition inh 9.3, PAX8 reporter -33.4, MLL AF4-AF9 inh inconclusive and EWS-Fli inh 11.2.
For COc1ccc(-c2cc3nc(NCc4ccc(N(C)C)cc4)n(C)c(=O)c3s2)cc1OC the results were PAX8 reporter 5.9, N-glyco inh 0.7, MLL AF4-AF9 inh 15.8, EWS-Fli inh 8.9 and HIV Env fusion 2.0.
`CCOc1ccccc1N1CCN(Cc2cccc(OC)c2O)CC1` gave FN deposition inh -11.8, N-glyco inh -1.0 and HIV Env fusion 10.2.
For NC(CCc1ccccc1)c1csc(Nc2ccccn2)n1 (stereo not given) the results were PAX8 reporter -2.7, N-glyco inh -2.0, MLL AF4-AF9 inh 5.8, EWS-Fli inh -1.6 and HIV Env fusion 84.8*.
For O=C1c2ccccc2C(=O)N1CCCCCCc1ccccc1 the results were FN deposition inh 1.3, PAX8 reporter -13.7, N-glyco inh 2.3, MLL AF4-AF9 inh -0.5, EWS-Fli inh -8.2 and HIV Env fusion 16.2.
`CCCc1[nH]nc2c1C(Cc1ccccc1)C(C#N)=C(N)O2` (stereo not given) gave N-glyco inh -2.6 and HIV Env fusion 63.7*.
For COc1ccc(S(=O)(=O)Nc2ccc3c(c2)C(=O)N([C@@H](C)CO)C[C@H](C)[C@@H](CN(C)S(=O)(=O)c2ccc(Cl)cc2)OCCCC[C@@H](C)O3)cc1 the results were FN deposition inh 2.6, PAX8 reporter 67.5*, MLL AF4-AF9 inh -0.9, EWS-Fli inh -5.8 and HIV Env fusion 13.0[16.7 µM].
Screening Cn1c(=O)n(-c2cccc(Cl)c2)c(=O)c2c3c(sc21)COC(C)(C)C3 returned FN deposition inh 0.7, N-glyco inh 0.4 and HIV Env fusion 113.6*.
